We go through 2 compounds from ChEMBL document CHEMBL3259761, “Myrotheciumones: bicyclic cytotoxic lactones isolated from an endophytic fungus of Ajuga decumbens” (Bioorg Med Chem Lett, 2014).

Activity calls are given as the source filed them. No cut-off for these calls is given here.

A short description of experiment [1]: Cytotoxicity against human QSG7701 cells after 48 hrs by MTT assay. It counts as cell-based. The note with it: QSG7701, 48 h. A digest of the protocol: (§1)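 Cell lines: HepG2, A549 and MCF-7 from ATCC; SMMC-7721 hepatocellular carcinoma and QSG-7701 and HL-7702 normal human hepatocyte lines from the Type Culture Collection of the Chinese Academy of Sciences, Shanghai. Each line was exposed to compound and growth inhibition was scored; IC50 values reported as mean ± deviation.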
(In general: Formazan colour is commonly taken as a measure of viable cells.)

Experiment [2] relates to SMMC-7721. Briefly: Cytotoxicity against human SMMC7721 cells after 48 hrs by MTT assay. It counts as functional, cell-based. The note with it: SMMC-7721, 48 h. An outline of the steps:
as §1

The subject of experiment [3] is HepG2. The experiment in a line: Cytotoxicity against human HepG2 cells after 48 hrs by MTT assay. As to conditions: HepG2, 48 h. It counts as functional, cell-based. An outline of the steps:
as §1

For experiment [4], the system named is HepG2. The experiment in a line: Induction of apoptosis in human HepG2 cells assessed as caspase 3 activity at 4 uM at 12 hrs by Ac-DEVD-pNA-based colorimetric assay relative to control. It counts as functional. A digest of the protocol:
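HepG2 cells were treated at 4 µM for 0, 3, 6 and 12 h. Caspase-3 activity was measured colorimetrically as conversion of Ac-DEVD-pNA to p-nitroaniline, using a Biovision kit per the manufacturer's protocol. Activity was expressed as fold over control.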

Experiment [5] has as its system A549. The experiment in a line: Cytotoxicity against human A549 cells after 48 hrs by MTT assay. It counts as functional, cell-based. The note with it: A549, 48 h. An outline of the steps:
as §1

For experiment [6], the system named is MCF7. The experiment in a line: Cytotoxicity against human MCF7 cells after 48 hrs by MTT assay. It counts as functional, cell-based. As to conditions: MCF7, 48 h. A digest of the protocol: as §1
The test system of experiment [7] is HepG2. Briefly: Induction of apoptosis in human HepG2 cells assessed as cytochrome c release from mitochondria at 4 uM after 12 hrs by immunofluorescence analysis relative to control. It counts as functional, cell-based. An outline of the steps:
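HepG2 cells were treated at 4 µM for 12 h, then assessed for cytochrome c release from mitochondria.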

Experiment [8] relates to HepG2. The experiment in a line: Induction of apoptosis in human HepG2 cells assessed as PARP cleavage after 8 hrs by Western blotting. It counts as functional, cell-based. An outline of the steps:
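HepG2 cells were treated either at 5, 10 and 20 µM for 8 h, or at 4 µM for 0, 3, 6 or 12 h. PARP cleavage was then assessed.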
For orientation: Immunoblotting shows a protein as a band on a membrane.

A short description of experiment [9]: Cytotoxicity against human HL7702 cells after 48 hrs by MTT assay. The note with it: L02, 48 h. It counts as cell-based. An outline of the steps: as §1
The test system of experiment [10] is HepG2. The experiment in a line: Cytotoxicity against human HepG2 cells at 100 uM after 48 hrs by MTT assay. It counts as functional, cell-based.
For experiment [11], the system named is SMMC-7721. Briefly: Cytotoxicity against human SMMC7721 cells at 100 uM after 48 hrs by MTT assay. It counts as functional, cell-based.
Experiment [12] relates to MCF7. The experiment in a line: Cytotoxicity against human MCF7 cells at 100 uM after 48 hrs by MTT assay. It counts as functional, cell-based.
Experiment [13] concerns A549. Briefly: Cytotoxicity against human A549 cells at 100 uM after 48 hrs by MTT assay. It counts as functional, cell-based.

The IC50 is the midpoint of a concentration-inhibition curve. Low readings indicate greater potency, high ones weaker potency. In the case of `C[C@@H]1[C@@H]2CC(=O)O[C@@H]2C[C@]1(C)O`, the half-inhibitory concentration (IC50) in experiment [1] came to 16.3 µM; in experiment [2] it was 6.56 µM; in experiment [3], 5.36 µM; in [5], 5.88 µM; in [6], 7.56 µM; in experiment [9], 20.7 µM. Moreover, in experiment [4], the “fold change (FC)” value is 6. Besides, the result in experiment [7] was Active. For the same compound, the Activity entry in experiment [8] was “Dose-dependent effect”.

`C[C@@H]1[C@@H]2C(=O)O[C@@H]2C[C@]1(C)O`: the result in experiment [10], in experiment [11], in experiment [12] and in [13] was inactive.
